From ChEMBL document CHEMBL3596191, “Inhibition studies of bacterial, fungal and protozoan β-class carbonic anhydrases with Schiff bases incorporating sulfonamide moieties” (Bioorg Med Chem, 2015) come the findings set out here.

The nature of test [1]: Inhibition of Cryptococcus neoformans beta-carbonic anhydrase incubated for 15 mins prior to testing by stopped-flow CO2 hydration assay. The method in brief: (§1)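 CO2 was 1.7–17 mM. Initial rates were taken from at least six traces of the first 5–10% of reaction over 10–100 s, with uncatalysed rates subtracted. Inhibitor dilutions were in water down to 0.01 nM, preincubated with enzyme 15 min at room temperature.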

Test [2] is described as follows: Inhibition of Brucella suis beta-carbonic anhydrase 1 incubated for 15 mins prior to testing by stopped-flow CO2 hydration assay. The method in brief: (§2)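 Stopped-flow CO2 hydration; 0.2 mM phenol red read at 557 nm in 10 mM Hepes pH 7.4, 10 mM Tris-HCl, 0.1 M NaSO4; CO2 1.7–17 mM. Inhibitor (10 mM water stock, diluted down to 0.01 nM) preincubated with enzyme 15 min at room temperature. Initial rates from at least six traces of the first 5–10% of reaction, over 10–100 s, with uncatalysed rates subtracted.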

A short description of test [3]: Inhibition of Brucella suis beta-carbonic anhydrase 2 incubated for 15 mins prior to testing by stopped-flow CO2 hydration assay. The method in brief:
as §2

Test [4] is described as follows: Inhibition of Leishmania donovani chagasi beta-carbonic anhydrase incubated for 15 mins prior to testing by stopped-flow CO2 hydration assay. The gist of the method: as §1
Test [5] in a line: Selectivity ratio of Ki for human alpha-carbonic anhydrase 1 to Ki for Cryptococcus neoformans beta-carbonic anhydrase. The gist of the method: (§3)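 Ki ratio, human CA isoform Ki divided by pathogen β-CA Ki, used as an index of selectivity for the pathogen enzyme over the human enzyme.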
Test [6] can be described thus: Selectivity ratio of Ki for human alpha-carbonic anhydrase 1 to Ki for Brucella suis beta-carbonic anhydrase 1.
Test [7] is described as follows: Selectivity ratio of Ki for human alpha-carbonic anhydrase 1 to Ki for Brucella suis beta-carbonic anhydrase 2.
The nature of test [8]: Selectivity ratio of Ki for human alpha-carbonic anhydrase 1 to Ki for Leishmania donovani chagasi beta-carbonic anhydrase. The gist of the method: as §3
Test [9] is described as follows: Selectivity ratio of Ki for human alpha-carbonic anhydrase 2 to Ki for Cryptococcus neoformans beta-carbonic anhydrase. The gist of the method: as §3
A short description of test [10]: Selectivity ratio of Ki for human alpha-carbonic anhydrase 2 to Ki for Brucella suis beta-carbonic anhydrase 1.
The nature of test [11]: Selectivity ratio of Ki for human alpha-carbonic anhydrase 2 to Ki for Brucella suis beta-carbonic anhydrase 2.
A short description of test [12]: Selectivity ratio of Ki for human alpha-carbonic anhydrase 2 to Ki for Leishmania donovani chagasi beta-carbonic anhydrase. The method in brief:
as §3

Test [13] relates to Brucella suis. Briefly: Potency index, ratio of acetazolamide Ki to compound Ki for Brucella suis beta-carbonic anhydrase 2.
The subject of test [14] is Brucella suis. Briefly: Potency index, ratio of benzolamide Ki to compound Ki for Brucella suis beta-carbonic anhydrase 2.
Test [15] has as its system Brucella suis. Briefly: Potency index, ratio of dichlorphenamide Ki to compound Ki for Brucella suis beta-carbonic anhydrase 2.

Usually Ki stands for the equilibrium dissociation constant of an inhibitor or competing ligand from its target. Consider `NS(=O)(=O)c1ccc(CC/N=C/c2cccc(Br)c2O)cc1`, for which the Ki in test [1] is 15.7 nM; in test [2] it was 45.1 nM; in [3] it was 24.3 nM; in test [4], 1270 nM. For the same molecule, the Ratio Ki was 340 in test [5]; 118 in [6]; 220 in test [7]; 4.2 in [8]; more than 637 in [9]; more than 222 in test [10]. Further, the Ratio Ki in test [11] is more than 412; in test [12] it was more than 7.9; in the test with Brucella suis [13], 10; in the test with Brucella suis [14] it was 10; in the test on Brucella suis [15] it was 10.

On to `NS(=O)(=O)c1ccc(CC/N=C/c2ccc(-c3ccccc3)cc2)cc1`, for which the inhibitory constant (Ki) in test [1] is 1.44 nM; in [2], 59.7 nM; in test [3], 15.1 nM; in test [4], 542 nM. Also, the Ratio Ki in [5] was 4860; in test [6], 117; in test [7] it was 465; in [8] it was 12.9; in test [9] it was 487; in test [10] it was 11.7. Further, the Ratio Ki was 46.5 in [11]; 1.3 in [12]; 10 with Brucella suis [13]; 10 with Brucella suis [14]; 10 with Brucella suis [15].

Regarding `NS(=O)(=O)c1ccc(CC/N=C/c2ccc(S(=O)(=O)O)o2)cc1`, the Ki in test [1] came to 12.1 nM; in [2], 682 nM; in [3] it was 25.7 nM; in [4], 1430 nM. Further, the Ratio Ki in [5] stood at 236; in [6] it was 4.2; in test [7], 111; in test [8], 2; in test [9] it was 38.5; in test [10] it was 0.7. Further, the Ratio Ki in test [11] stood at 18.1; in test [12] it was 0.3; with Brucella suis [13], 10; in the test on Brucella suis [14], 10; with Brucella suis [15] it was 10.

Turning to `COc1ccc(/C=N/CCc2ccc(S(N)(=O)=O)cc2)c(O)c1`, the Ki was found to be 17 nM in test [1], 110 nM in test [2], 21.9 nM in test [3] and 190 nM in test [4]. In addition, the Ratio Ki in [5] stood at 258; in test [6], 40.2; in test [7] it was 201; in [8] it was 23.2; in [9], 40.9; in test [10], 6.4. Besides, the Ratio Ki stood at 31.8 in test [11]; 3.7 in [12]; 10 with Brucella suis [13]; 10 with Brucella suis [14]; 10 in the test with Brucella suis [15].

With `N#Cc1ccc(/C=N/CCc2ccc(S(N)(=O)=O)cc2)cc1`, the Ki in test [1] came out at 20.6 nM; in test [2] it was 85.2 nM; in test [3], 3.31 nM; in test [4] it was 1400 nM. The Ratio Ki in test [5] is 106; in [6], 25.7; in [7], 662; in test [8], 1.6; in test [9], 34.6; in [10], 8.4. Besides, the Ratio Ki in test [11] turned out to be 215; in [12], 0.5; with Brucella suis [13], 100; with Brucella suis [14], 100; with Brucella suis [15] it was 100.

On to `NS(=O)(=O)c1ccc(/N=C/c2ccco2)c(F)c1`, for which the Ki was determined as 11.6 nM in [1], 308 nM in test [2], 162 nM in test [3] and 168 nM in test [4]. Moreover, the Ratio Ki in test [5] worked out at 21.3; in test [6] it was 0.8; in test [7], 1.5; in test [8], 1.5; in [9] it was 5.5; in test [10] it was 0.2. Moreover, the Ratio Ki in test [11] was found to be 0.4; in test [12], 0.4; in the test with Brucella suis [13] it was 2.

In the case of `NS(=O)(=O)c1ccc(CC/N=C/c2ccc(-c3ccccn3)cc2)cc1`, the Ki in [1] stood at 19.2 nM; in test [2] it was 529 nM; in test [3], 24.8 nM; in test [4] it was 1240 nM. Moreover, the Ratio Ki in [5] amounted to 69.9; in test [6] it was 2.5; in test [7], 54.2; in test [8] it was 1.1; in [9], 20.9; in test [10] it was 0.8. Moreover, the Ratio Ki in test [11] is 16.3; in test [12], 0.3; in the test with Brucella suis [13], 10; in the test on Brucella suis [14], 10; in the test on Brucella suis [15], 10.

Regarding `NS(=O)(=O)c1ccc(/N=C/c2ccc(-c3ccccc3)cc2)c(F)c1`, the Ki in test [1] stood at 9.5 nM; in [2], 523 nM; in test [3] it was 161 nM; in [4] it was 155 nM. The Ratio Ki came out at 159 in test [5]; 2.9 in test [6]; 9.4 in test [7]; 9.7 in test [8]; 52.4 in test [9]; 1 in test [10]. Besides, the Ratio Ki in [11] stood at 3.1; in [12], 3.2; in the test on Brucella suis [13] it was 2.

As to `NS(=O)(=O)c1ccc(/N=C/c2ccc(Br)cc2O)cc1`, the Ki is 16.9 nM in [1], 625 nM in [2], 23.7 nM in test [3] and more than 2500 nM in [4]. Moreover, the Ratio Ki is 256 in test [5]; 6.9 in [6]; 183 in test [7]; less than 1.7 in test [8]; 41.9 in test [9]; 1.1 in [10]. Besides, the Ratio Ki in test [11] was 29.9; in [12], less than 0.3; in the test on Brucella suis [13], 10; in the test with Brucella suis [14], 10; in the test on Brucella suis [15], 10.

As for `COc1cc([N+](=O)[O-])ccc1/C=N/CCc1ccc(S(N)(=O)=O)cc1`, the Ki stood at 21.2 nM in test [1], 330 nM in test [2], 163 nM in [3] and 1940 nM in test [4]. The Ratio Ki in [5] came out at 10.1; in [6], 0.7; in [7], 1.3; in [8] it was 0.1; in [9] it was 7.9; in test [10], 0.5. Besides, the Ratio Ki in test [11] stood at 1; in test [12] it was 0.09; in the test with Brucella suis [13] it was 2.

Regarding `NS(=O)(=O)c1ccc(/N=C/c2ccc(-c3ccccn3)cc2)cc1`, the Ki was 21.7 nM in [1], 940 nM in test [2], 255 nM in [3] and 1250 nM in test [4]. Moreover, the Ratio Ki amounted to 202 in [5]; 4.6 in test [6]; 17.1 in test [7]; 3.5 in test [8]; 31.4 in test [9]; 0.7 in [10]. The values for the Ratio Ki in [11] and in test [12] were 2.7 and 0.5, respectively.

As to `NS(=O)(=O)c1ccc(CC/N=C/c2ccc(Br)cc2O)cc1`, the Ki in test [1] was found to be 22.3 nM; in test [2], 761 nM; in test [3] it was 32 nM; in test [4] it was 1980 nM. The Ratio Ki stood at 190 in [5]; 5.6 in [6]; 132 in test [7]; 2.1 in test [8]; 29.9 in [9]; 0.9 in [10]. Besides, the Ratio Ki in test [11] was 20.8; in [12] it was 0.3; with Brucella suis [13], 10; with Brucella suis [14], 10; in the test on Brucella suis [15] it was 10.

Regarding `NS(=O)(=O)c1ccc(/N=C/c2csc3ccccc23)cc1`, the Ki in [1] turned out to be 16.7 nM; in test [2], 1030 nM; in [3], 207 nM; in [4], 1420 nM. In addition, the Ratio Ki in test [5] was determined as 183; in [6], 3; in test [7], 14.8; in [8], 2.1; in [9], 39.8; in test [10], 0.6. Also, the Ratio Ki in test [11] amounted to 3.2; in [12], 0.5.

In the case of `CSc1ccc(/C=N/CCc2ccc(S(N)(=O)=O)cc2)cc1`, the inhibition constant (Ki) in test [1] is 21.8 nM; in test [2], 79.4 nM; in test [3], 28.7 nM; in test [4], 216 nM. The Ratio Ki in test [5] was 135; in [6], 37; in [7], 102; in test [8], 13.6; in test [9], 32.5; in test [10], 8.9. The Ratio Ki in [11] came to 24.7; in test [12] it was 3.3; in the test on Brucella suis [13], 10; in the test on Brucella suis [14], 10; with Brucella suis [15], 10.
